ChEMBL document CHEMBL2375221, “Preparation and antimalarial activity of semisynthetic lycorenine derivatives” (Eur J Med Chem, 2013)
pIC50: −log10 of the molar value.

Each molecule was assayed on Plasmodium falciparum (assay: Antimalarial activity against chloroquine-sensitive Plasmodium falciparum F-32 Tanzania infected in blood assessed as decrease in parasitaemia after 48 hrs).
Assay type: functional, organism-based
How it was run: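 P. falciparum F-32 Tanzania (chloroquine-sensitive) grown in glucose-enriched RPMI 1640 with 10% human serum at 37 °C. After 24 h at 37 °C, the medium was replaced with fresh medium containing compound in DMSO at three concentrations (0.1, 1, 10). Incubation continued 48 h. On day three, a blood smear from each well was used to score parasitaemia versus control. IC50 was read graphically against concentration.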

pIC50	SMILES
4.73	CN1CCC2=C[C@H](O)[C@H]3NC(=O)c4cc5c(cc4[C@H]3[C@@H]21)OCO5
4.23	CC(=O)O[C@H]1C=C2CCN(C)[C@H]2[C@@H]2c3cc4c(cc3C(=O)O[C@@H]21)OCO4
4.30	CN1CCC2=C[C@H](OC(=O)c3cccnc3)[C@H]3OC(=O)c4cc5c(cc4[C@H]3[C@@H]21)OCO5
4.37	CN1CCC2=C[C@H](OC(=O)c3ccc(Br)cc3)[C@H]3OC(=O)c4cc5c(cc4[C@H]3[C@@H]21)OCO5
4.24	CC(C)C(=O)O[C@H]1C=C2CCN(C)[C@H]2[C@@H]2c3cc4c(cc3C(=O)O[C@@H]21)OCO4
5.13	COC(=O)c1cc(C(=O)OC)cc(C(=O)O[C@H]2C=C3CCN(C)[C@H]3[C@@H]3c4cc5c(cc4C(=O)O[C@@H]32)OCO5)c1
4.26	C=CCCC(=O)O[C@H]1C=C2CCN(C)[C@H]2[C@@H]2c3cc4c(cc3C(=O)O[C@@H]21)OCO4
4.21	CCOC(=O)O[C@H]1C=C2CCN(C)[C@H]2[C@@H]2c3cc4c(cc3C(=O)O[C@@H]21)OCO4
4.31	C=Cc1ccc(C(=O)O[C@H]2C=C3CCN(C)[C@H]3[C@@H]3c4cc5c(cc4C(=O)O[C@@H]32)OCO5)cc1
4.06	C[N+]1([O-])CCC2=C[C@H](O)[C@H]3OC(=O)c4cc5c(cc4[C@H]3[C@@H]21)OCO5 (stereo partly drawn)
4.15	COC(=O)c1cc2c(cc1-c1cc(OC(C)=O)cc3c1N(C)CC3)OCO2
4.23	CN1CC[C@]2(O)[C@H](Br)[C@H](O)[C@H]3OC(=O)c4cc5c(cc4[C@H]3[C@H]12)OCO5
4.16	CN1CC[C@@]2(O)[C@@H]1[C@@H]1c3cc4c(cc3C(=O)O[C@@H]1[C@@H](O)[C@@H]2O)OCO4
4.17	C=Cc1cccc(-c2cc3c(cc2C(=O)O)OCO3)c1N(C)C
4.06	C=Cc1cccc(-c2cc3c(cc2C(=O)O)OCO3)c1N(C)CC
< 4.00	C=Cc1cccc(-c2cc3c(cc2C(=O)O)OCO3)c1N(C)CCCC
< 4.00	C=Cc1cccc(-c2cc3c(cc2C(=O)O)OCO3)c1N(C)CCCCCCCCCCC
4.17	C=Cc1cccc(-c2cc3c(cc2C(=O)OC)OCO3)c1N(C)C
4.12	C=Cc1cccc(-c2cc3c(cc2C(=O)OC)OCO3)c1N(C)CCCC
5.89	CN1CCC2=C[C@H](OC(=O)c3cccc(C(=O)O[C@H]4C=C5CCN(C)[C@H]5[C@@H]5c6cc7c(cc6C(=O)O[C@@H]54)OCO7)c3)[C@H]3OC(=O)c4cc5c(cc4[C@H]3[C@@H]21)OCO5
5.41	CN1CCC2=C[C@H](OC(=O)c3cccc(C(=O)O[C@H]4C=C5CCN(C)[C@H]5[C@@H]5c6cc7c(cc6C(=O)O[C@@H]54)OCO7)n3)[C@H]3OC(=O)c4cc5c(cc4[C@H]3[C@@H]21)OCO5
5.89	CN1CCC2=C[C@H](OC(=O)c3ccc(C(=O)O[C@H]4C=C5CCN(C)[C@H]5[C@@H]5c6cc7c(cc6C(=O)O[C@@H]54)OCO7)cc3)[C@H]3OC(=O)c4cc5c(cc4[C@H]3[C@@H]21)OCO5
5.40	CN1CCC2=C[C@H](OC(=O)CCCCC(=O)O[C@H]3C=C4CCN(C)[C@H]4[C@@H]4c5cc6c(cc5C(=O)O[C@@H]43)OCO6)[C@H]3OC(=O)c4cc5c(cc4[C@H]3[C@@H]21)OCO5

SMILES	pIC50
CN1CCC2=C[C@H](O)[C@H]3OC(=O)c4cc5c(cc4[C@@]3(O)[C@@H]21)OCO5	4.22
CN1CC=C2C=C[C@H]3OC(=O)c4cc5c(cc4[C@H]3[C@@H]21)OCO5	4.03
CN1CC[C@]2(Cl)C=C[C@H]3OC(=O)c4cc5c(cc4[C@H]3[C@H]12)OCO5	4.08
CN1CCC2=C[C@H](O)[C@H]3OC(=O)c4cc(O)c(O)cc4[C@H]3[C@@H]21	5.00
COc1cc2c(cc1OC)[C@@H]1[C@H](OC2=O)[C@@H](O)C=C2CCN(C)[C@H]21	4.07
C[N+]1=CCC2=C[C@H](O)[C@H]3OC(=O)c4cc5c(cc4[C@H]3[C@@H]21)OCO5	< 4.00
CN1CC[C@@H]2C[C@H](O)[C@H]3OC(=O)c4cc5c(cc4[C@H]3[C@@H]21)OCO5	4.10
CN1CC[C@]2(Br)C[C@H](O)[C@H]3OC(=O)c4cc5c(cc4[C@H]3[C@H]12)OCO5	4.23
CN1CCC2=C[C@H](O)[C@H]3OC(=O)c4cc5c(cc4[C@H]3[C@@H]21)OCO5	4.90
CN1CCC2=CC(=O)[C@H]3OC(=O)c4cc5c(cc4[C@H]3[C@@H]21)OCO5 [2-OXOHIPPEASTRINE]	4.10
